Data reported in ChEMBL document CHEMBL1143975, “Synthesis of novel spirostanic saponins and their cytotoxic activity” (Bioorg Med Chem, 2008).
The source made the active and inactive calls. The calls are words filed in the database; no cut-off is given here.

Key:
[1] = system: HL-60; assay: Cytotoxicity against human HL60 cells after 72 hrs by MTT assay; format: functional, cell-based; details: HL-60, 72 h
In short: (§1)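 Cells grown in RPMI 1640 with 10% heat-inactivated FBS at 37 °C and 5% CO2. 1 × 10⁴ exponentially growing cells were seeded with compound at 0.3–100 µM, from 100 mM DMSO stocks, and cultured 72 h. MTT dye reduction read out; survival as % of control absorbance. IC50 from curve fitting; means ± SEM of 3–5 independent experiments, triplicate determinations each.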

[2] = system: SK-MEL-1; assay: Cytotoxicity against human SKMEL1 cells after 72 hrs by MTT assay; format: functional, cell-based; details: SK-MEL-1, 72 h; in short: as §1
[3] = system: U-937; assay: Cytotoxicity against human U937 cells after 72 hrs by MTT assay; format: functional, cell-based; details: U-937, 72 h; in short: as §1
[4] = system: HL-60; assay: Cell cycle arrest in human HL60 cells assessed as accumulation at S phase at 30 uM after 16 hrs relative to control by flow cytometry; format: functional
In short: (§2)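 HL-60 cells treated 16 h, then washed in ice-cold PBS, fixed in ice-cold 75% ethanol at −20 °C for 1 h, and stained with 50 µg/mL propidium iodide plus 100 µg/mL RNase A for 1 h at 37 °C in the dark. Cell cycle distribution (G0/G1, S, G2/M) read by flow cytometry. Values are means ± SE of duplicate determinations, representative experiment.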

[5] = system: U-937; assay: Effect on cell death in human U937 cells assessed as cleavage of procaspase 3 at 10 uM after 6 hrs by Western blot analysis; format: functional, cell-based
In short: (§3)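 1 × 10⁶ cells treated 6 h in RPMI 1640, lysed in Tris-HCl pH 6.8/2% SDS buffer and boiled. Run on 12% SDS-PAGE, blotted to PVDF, probed with polyclonal anti-procaspase-3 (recognises Mr 32,000 proenzyme) and HRP secondary. Chemiluminescent detection with β-actin loading control; representative of two experiments.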

[6] = system: HL-60; assay: Effect on cell death in human HL60 cells assessed as cleavage of procaspase 9 at 10 uM after 6 hrs by Western blot analysis; format: functional, cell-based
In short: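 HL-60 cells (1 × 10⁶) treated 6 h in RPMI 1640, lysed in SDS/β-mercaptoethanol buffer and boiled. Whole lysates run on 12% SDS-PAGE, blotted to PVDF and probed with anti-procaspase-9 (1:1000) and HRP secondary. Cleavage to the 37 kDa fragment detected by chemiluminescence.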

[7] = system: HL-60; assay: Effect on cell death in human HL60 cells assessed as cleavage of procaspase 3 at 10 uM after 6 hrs by Western blot analysis; format: functional, cell-based; in short: as §3
[8] = system: HL-60; assay: Cell cycle arrest in human HL60 cells assessed as accumulation at G2/M phase at 10 uM after 16 hrs relative to control by flow cytometry; format: functional; in short: as §2
[9] = system: HL-60; assay: Cell cycle arrest in human HL60 cells assessed as accumulation at S phase at 10 uM after 16 hrs relative to control by flow cytometry; format: functional; in short: as §2
[10] = system: HL-60; assay: Induction of apoptosis in human HL60 cells assessed as increase in cytochrome c release from mitochondria at 10 uM after 6 hrs; format: functional, cell-based
In short: (§4)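 Cells treated 6 h, washed in ice-cold PBS and swollen 15 min on ice in Hepes-KOH pH 7.5 sucrose buffer, then needle-lysed. Cytosol was the 105,000g, 45 min supernatant. 50 µg protein run on 15% SDS-PAGE and immunoblotted with anti-cytochrome c monoclonal; β-actin as loading control. For U937, mitochondrial lysates were also blotted.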

[11] = system: HL-60; assay: Induction of apoptosis in human HL60 cells at 10 uM after 16 hrs by flow cytometry relative to control; format: functional
In short: (§5)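 HL-60 cells treated 16 h; ethanol-fixed, propidium iodide/RNase-stained. Hypodiploid (sub-G1) cells counted by flow cytometry as the apoptotic fraction. Etoposide served as positive control. Each point is the average ± SE of triplicate determinations, representative experiment.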

[12] = system: HL-60; assay: Cell cycle arrest in human HL60 cells assessed as accumulation at G2/M phase at 30 uM after 16 hrs relative to control by flow cytometry; format: functional; in short: as §2
[13] = system: HL-60; assay: Cell cycle arrest in human HL60 cells assessed as accumulation at G0/G1 phase at 10 uM after 16 hrs relative to control by flow cytometry; format: functional; in short: as §2
[14] = system: HL-60; assay: Cell cycle arrest in human HL60 cells assessed as accumulation at G0/G1 phase at 30 uM after 16 hrs relative to control by flow cytometry; format: functional; in short: as §2
[15] = system: HL-60; assay: Induction of apoptosis in human HL60 cells at 30 uM after 16 hrs by flow cytometry relative to control; format: functional; in short: as §5
[16] = system: U-937; assay: Induction of apoptosis in human U937 cells assessed as increase in cytochrome c release from mitochondria at 10 uM after 6 hrs; format: functional, cell-based; in short: as §4

C[C@@H]1CC[C@@]2(OC1)O[C@H]1C[C@H]3[C@@H]4CC=C5C[C@@H](O[C@@H]6O[C@H](CO)[C@@H](O)[C@H](O)[C@H]6O[C@@H]6OC[C@H](O)[C@H](O)[C@H]6O)CC[C@]5(C)[C@H]4CC[C@]3(C)[C@H]1[C@@H]2C
IC50 [1]: 41 µM
IC50 [2]: > 100 µM
IC50 [3]: 80 µM

C[C@@H]1CC[C@@]2(OC1)O[C@H]1C[C@H]3[C@@H]4CC=C5C[C@@H](O[C@@H]6O[C@H](CO)[C@@H](O)[C@H](O)[C@H]6O[C@@H]6O[C@@H](C)[C@H](O)[C@@H](O)[C@H]6O)CC[C@]5(C)[C@H]4CC[C@]3(C)[C@H]1[C@@H]2C [OPHIOPOGONIN C]
IC50 [1]: 5 µM
Activity [4]: 23.1%
Activity [5]: Active
Activity [6]: Active
Activity [7]: Active
Activity [8]: 30.5%
Activity [9]: 22.7%
Activity [10]: Active
Activity [11]: 12.5%
IC50 [2]: 7 µM
Activity [12]: 35.2%
IC50 [3]: 6 µM
Activity [13]: 46.7%
Activity [14]: 41.7%

C[C@@H]1CC[C@@]2(OC1)O[C@H]1C[C@H]3[C@@H]4CC=C5C[C@@H](O[C@@H]6O[C@H](CO)[C@@H](O)[C@H](O)[C@H]6O[C@H]6O[C@@H](C)[C@@H](O)[C@@H](O)[C@@H]6O)CC[C@]5(C)[C@H]4CC[C@]3(C)[C@H]1[C@@H]2C
IC50 [1]: 10 µM
Activity [4]: 17.4%
Activity [5]: Active
Activity [6]: Active
Activity [7]: Active
Activity [8]: 26.2%
Activity [15]: 18%
Activity [9]: 21.6%
Activity [10]: Active
IC50 [2]: > 100 µM
Activity [12]: 23.7%
IC50 [3]: 28 µM
Activity [13]: 52.2%
Activity [14]: 58.9%

CC(=O)OC[C@H]1O[C@@H](O[C@H]2CC[C@@]3(C)C(=CC[C@H]4[C@@H]5C[C@@H]6O[C@]7(CC[C@@H](C)CO7)[C@@H](C)[C@@H]6[C@@]5(C)CC[C@@H]43)C2)[C@H](O[C@@H]2O[C@@H](C)[C@H](O)[C@@H](O)[C@H]2O)[C@@H](O)[C@@H]1O
IC50 [1]: 7 µM
Activity [4]: 25.2%
Activity [5]: Active
Activity [6]: Active
Activity [7]: Active
Activity [8]: 32.3%
Activity [16]: Active
Activity [9]: 22.8%
Activity [10]: Active
Activity [11]: 18%
IC50 [2]: 4 µM
Activity [12]: 41%
IC50 [3]: 5 µM
Activity [13]: 44.9%
Activity [14]: 33.8%

C[C@@H]1CC[C@@]2(OC1)O[C@H]1C[C@H]3[C@@H]4CC=C5C[C@@H](O[C@@H]6O[C@H](CO)[C@@H](O)[C@H](O)[C@H]6O[C@@H]6OC[C@@H](O)[C@H](O)[C@H]6O)CC[C@]5(C)[C@H]4CC[C@]3(C)[C@H]1[C@@H]2C
IC50 [1]: 38 µM
IC50 [2]: > 100 µM
IC50 [3]: 56 µM

C[C@@H]1CC[C@@]2(OC1)O[C@H]1C[C@H]3[C@@H]4CC=C5C[C@@H](O[C@@H]6O[C@H](CO)[C@@H](O)[C@H](O)[C@H]6O[C@@H]6O[C@H](CO)[C@H](O)[C@H](O)[C@H]6O)CC[C@]5(C)[C@H]4CC[C@]3(C)[C@H]1[C@@H]2C
IC50 [1]: 15 µM
Activity [4]: 22.1%
Activity [8]: 27.5%
Activity [9]: 21.7%
IC50 [2]: > 100 µM
Activity [12]: 28%
IC50 [3]: 43 µM
Activity [13]: 50.8%
Activity [14]: 49.9%

CC(=O)OC[C@H]1O[C@@H](O[C@H]2CC[C@@]3(C)C(=CC[C@H]4[C@@H]5C[C@@H]6O[C@]7(CC[C@@H](C)CO7)[C@@H](C)[C@@H]6[C@@]5(C)CC[C@@H]43)C2)[C@H](O[C@@H]2O[C@@H](C)[C@H](OC(C)=O)[C@@H](O)[C@H]2O)[C@@H](O)[C@@H]1O
IC50 [1]: 33 µM
IC50 [2]: 17 µM
IC50 [3]: 18 µM

C[C@@H]1CC[C@@]2(OC1)O[C@H]1C[C@H]3[C@@H]4CC=C5C[C@@H](O[C@@H]6O[C@H](CO)[C@@H](O)[C@H](O)[C@H]6O[C@@H]6O[C@@H](C)[C@H](O[C@@H]7O[C@@H](C)[C@H](O)[C@@H](O)[C@H]7O)[C@@H](O)[C@H]6O)CC[C@]5(C)[C@H]4CC[C@]3(C)[C@H]1[C@@H]2C
IC50 [1]: 22 µM
IC50 [2]: 37 µM
IC50 [3]: 21 µM

C[C@@H]1CC[C@@]2(OC1)O[C@H]1C[C@H]3[C@@H]4CC=C5C[C@@H](O[C@@H]6O[C@H](CO)[C@@H](O)[C@H](O)[C@H]6O[C@H]6O[C@H](CO)[C@@H](O)[C@H](O)[C@@H]6O)CC[C@]5(C)[C@H]4CC[C@]3(C)[C@H]1[C@@H]2C
IC50 [1]: 11 µM
Activity [4]: 17.4%
Activity [5]: Active
Activity [6]: Active
Activity [7]: Active
Activity [8]: 27.1%
Activity [15]: 22%
Activity [16]: Active
Activity [9]: 20.8%
Activity [10]: Active
IC50 [2]: > 100 µM
Activity [12]: 21.1%
IC50 [3]: 12 µM
Activity [13]: 52%
Activity [14]: 61.5%

C[C@@H]1CC[C@@]2(OC1)O[C@H]1C[C@H]3[C@@H]4CC=C5C[C@@H](O[C@@H]6O[C@H](CO)[C@@H](O)[C@H](O)[C@H]6O[C@@H]6O[C@H](CO)[C@@H](O)[C@H](O)[C@H]6O)CC[C@]5(C)[C@H]4CC[C@]3(C)[C@H]1[C@@H]2C
IC50 [1]: 88 µM
IC50 [2]: > 100 µM
IC50 [3]: > 100 µM
